# Results as given in PubChem BioAssay.
# Values without a mark were called inactive. Records with an inconclusive call do not appear. The source made the active and inactive calls.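 Rule for the calls, unless noted: active = growth inhibition above 25% in both replicates, a cutoff set 3 SD above the mean; inconclusive = above 25% in only one replicate; inactive = the rest.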
# What was measured:
# [1] = OD615 S. cerevisiae growth inhibition, permissive medium, pilot counter-assay, permissive growth control for S. cerevisiae lifespan shortening project (AID 705); conditions: OD615, 24 h, at 10 µM, active compounds read high
# Method in brief: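 assay system = Saccharomyces cerevisiae strain carrying genetically modified DeaD replicative-lifespan system | technique = absorbance (optical density) at 615 nm | buffer or medium = permissive raffinose/galactose medium | timing = cells pre-grown 4 h, then 24 h compound exposure, 30 °C humidified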
# [2] = Restrictive medium S. cerevisiae growth inhibition, OD615, pilot screen of yeast lifespan reduction project, restrictive growth control (AID 706;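 active = growth inhibition above a set limit, 3 SD over mean compound inhibition, in both replicates, cut at about 43% in these data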;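 note: modified DeaD lifespan yeast strain shifted to restrictive glucose medium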); conditions: OD615, 48 h, at 10 µM, active compounds read high
# Method in brief: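 System: modified S. cerevisiae. Buffer or medium: CSMM-D glucose medium. Incubation: 4 h pre-growth plus 48 h compound exposure, 30 °C. Detection: absorbance (optical density) measured at 615 nm.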
# [3] = viability gain of MRP-1-high H69AR cells under doxorubicin, pilot screen, MRP-1 activator project, CellTiter-Glo, duplicate (AID 807;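 active = viability increase at or above a cutoff of the median across tested compounds plus 3 SD, cut at about 8.5% in these data, passing the limit was not always enough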;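 note: compound pretreatment 18-22 h then 72 h combined with doxorubicin; 0% = doxorubicin alone and 100% = vehicle without doxorubicin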); conditions: H69AR viability with doxorubicin, CellTiter-Glo luminescence; at 10 µM; active compounds read high
# [4] = growth suppression of beta-catenin knockout HCT116, pilot screen, human colon tumor cells (AID 823;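 active = cell viability at or below a set limit in both duplicate runs, the limit being the all-compound median minus 4 SD, cut at about 23% in these data, passing the limit was not always enough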;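 note: 0% = wells killed by 20 µM Hyamine and 100% = untreated DMSO cell wells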); conditions: CellTiter-Glo, 60 h, at 10 µM, active compounds read low
# [5] = growth suppression of PTEN-deleted HCT116, pilot screen, cell-based, HCT116 clonal line, CellTiter-Glo (AID 824;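 active = viability at or below 27.92% in each of two runs, the all-compound median minus 4 SD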;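 note: 0% = 20 µM Hyamine control and 100% = vehicle cell control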); conditions: 60 h, at 10 µM, active compounds read low
# [6] = inhibitors of the yeast RAM network, pilot screen, dse1pr::URA3 reporter, 5-FOA selection (AID 869;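 active = inhibition over a set limit, the all-compound mean plus 3 SD, in both replicate runs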;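 note: 0% = DMSO wells with no growth and 100% = 10 µM 1-NA-PP1 with full growth; RAM network block rescues cells from 5-FOA so hits raise OD615 growth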); conditions: S. cerevisiae dse1pr::URA3 5-FOA growth, OD615, 2 d; at 10 µM; active compounds read high; strain carries analog-sensitive mutant Cbk1 kinase
# [7] = RAM signaling pathway blockade in yeast – S. cerevisiae, Pdr1DBD-CYC8 efflux-inhibited sensitized strain, primary screen (AID 1298;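 active = RAM network inhibition above 8.4% in each of two replicates, 3 SD over the compound average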;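 note: 0% = DMSO untreated cells without growth and 100% = 10 µM 1-NA-PP1 full growth; higher means more yeast growth rescued from 5-FOA killing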); conditions: S. cerevisiae cbk1-as DSE1-URA3 strain, 5-FOA growth OD615, 2 d; at 50 µM; active compounds read high
Compound,growth inhibition [1] [%],growth inhibition [2] [%],viability increase [3] [%],viability [4],viability [5],inhibition [6],RAM network inhibition [7] [%]
c1ccc(CSc2nnc(-c3ccco3)n2Cc2ccco2)cc1,-5.04,0.405,-3.83,88.6%,87.4%,1.85%,3.53
COc1ccc(-n2c(SCC(=O)Nc3nccs3)nc3c(c2=O)SC(C)C3)cc1 (stereo unspecified),-7.21,-3.74,-2.46,97.1%,93%,1.56%,7.02
COC(=O)c1c(C(=O)OC)c2n(c1C)Cc1ccccc1C2,-4.47,-1.14,-1.39,86.6%,90.2%,1.85%,1.43
CCSc1nnc(Cn2c(=O)sc3ccccc32)n1-c1ccccc1C,-2.14,-4.08,-1.61,93.9%,89.7%,1.61%,8.51
CCN1CCN(C(=O)C2CCN(Cc3nc(-c4cccc(Cl)c4)oc3C)CC2)CC1,-1.82,-14.3,-4.04,69%,72.4%,0.9%,1.16
O=C(O)CCC(=O)N1CCc2cc(S(=O)(=O)Nc3ccc4c(c3)OCCO4)ccc21,-4.35,-7.19,-1.45,94%,96.3%,0.535%,-1.56
COC(=O)CN(c1ccc(C(C)C)cc1)S(=O)(=O)c1c(C)[nH]c(=O)[nH]c1=O,-0.6,11.3,-2.38,88.8%,94.6%,2.21%,2.71
Cn1cc(SCC(=O)Nc2ccc3c(c2)OCO3)c2ccccc21,-6.75,-9.39,-2.72,100%,92.9%,1.69%,2.23
Nc1nonc1/C(=N/O)N1CCN(CCO)CC1,1.46,-1.22,0,104%,100%,1.46%,0.95
O=C(C1CCCN1S(=O)(=O)c1cccc2cccnc12)N1CCc2ccccc2C1 (stereo unspecified),-8.21,-13.1,-1.96,92.3%,86.7%,0.745%,0.84
O=C(NCCN1CCCCCC1)C1CCC(CNS(=O)(=O)c2cccc3cccnc23)CC1 (stereo unspecified),-8.39,-3.45,-3.58,90.7%,93.8%,1.59%,10
COc1ccc(OC)c(C2CC(=O)c3c([nH]c(C(=O)OC(C)C)c3C)C2)c1 (stereo unspecified),-9.82,-21.9,-7.46,15.2% (active),14.8% (active),1.69%,0.97
COc1ccc(-c2nc(CS(=O)CC(=O)NCCC3=CCCCC3)c(C)o2)cc1 (stereo unspecified),0.225,9.63,-4.36,77.1%,79.6%,0.475%,3.02
c1ccc(OCc2nn3c(-c4ccccn4)nnc3s2)cc1,7.46,34,0.02,104%,94%,1.48%,2.54
COc1cc2c(=O)n(Cc3ccccc3)c(=O)n(CC(=O)NCC3CCCO3)c2cc1OC (stereo unspecified),-2.89,-0.925,-0.67,97.9%,94.1%,2.3%,3.29
CCNCCNC(=O)c1c(O)c2cccc3c2n(c1=O)CCC3,-22.8,-19,-3.02,82.6%,93.7%,0.7%,0.57
Nc1nc2c(c3c1c(=O)oc1ccccc13)CCCCC2,-4.79,5.31,-2.59,94.9%,96.2%,2.28%,2.05
O=C(COc1cc(=O)n2c(n1)SCCC2)c1ccccc1,-6.77,-2.62,-1.08,102%,92.7%,1.56%,1.89
Cc1ccc(N2CN=c3s/c(=C\c4ccccn4)c(=O)n3C2)cc1,-7.53,1.19,-2.37,86.8%,98.7%,-0.31%,3.39
O=C(Cn1cnc2ccccc2c1=O)N(Cc1ccco1)c1ccc(O)cc1,-4.45,-19.6,-1.76,92%,89.8%,0.94%,-0.26
O=C(COc1ccc(Cl)cc1)OCC(=O)N1CCCC1,-6.8,-26.8,-2.32,94.5%,95.3%,1.44%,3.51
CCOC(=O)c1ccc(NS(=O)(=O)c2cc(-c3nnnn3CC)ccc2OC)cc1,-0.78,-5.39,-2.01,92.5%,90.2%,1.56%,6.36
COc1ccc(OC)c2sc(NC(=O)c3ccc(Br)s3)nc12,-1.73,-13,-3.64,85.1%,59.5%,2.71%,2.69
O=C(CSc1nc2c(cnn2-c2ccc(F)cc2)c(=O)[nH]1)N1CCCc2ccccc21,-2.67,-5.17,-3.32,87.2%,83%,1.2%,4.44

Compound,growth inhibition [1] [%],growth inhibition [2] [%],viability increase [3] [%],viability [4],viability [5],inhibition [6],RAM network inhibition [7] [%]
c1ccc(-c2noc(CN3CCN(c4ccccc4)CC3)n2)cc1,-8.41,2.94,-2.27,94.5%,97.3%,0.125%,3.29
CCC(C)OC(=O)C1=C(C)NC(=O)NC1c1ccc(F)cc1 (stereo unspecified),-8.18,-18.7,-2.13,97%,92.7%,1.36%,2.77
CC1CCCN(c2nc3c(c(=O)[nH]c(=O)n3C)n2CCSc2ncccn2)C1 (stereo unspecified),-2.51,2.04,-3.17,97%,96.8%,1.14%,2.7
O=C(CN1C2=NCCCN2c2ccccc21)c1cccs1,1.83,-10.1,-3.27,95.7%,92.1%,0.695%,4.72
CC1(C)Cc2c(C#N)c(NC3CCCCC3)nc(-c3ccco3)c2CO1,-15.4,-17.4,-6.33,80.3%,76.3%,3.23%,0.53
CCOC(=O)C1=C(SCC(=O)Nc2ccccc2)NC(=O)C(C#N)C12CCCCC2 (stereo unspecified),-8.66,-7.72,-2.95,85.1%,91.5%,1.71%,2.44
Cc1ccc(-n2c3c(cc(C(=O)NCc4ccco4)c2=O)C(=O)CC(C)(C)C3)cc1,-5.76,-4.77,-5.37,83%,85.6%,-0.235%,3.42
Clc1ccc(OCc2nnc(-c3ccccc3Br)o2)c(Cl)c1,-11.4,-17,-0.17,95.9%,89.3%,6% (active),14
CCOC(=O)N1CCC(NC(=O)c2ccc(CS(=O)(=O)c3ccccc3C)o2)CC1,-9.38,-19.7,-0.86,106%,98.5%,-0.185%,7.2
COC(=O)c1ccc(OC(=O)c2nn(C)cc2Cl)c(OC)c1,-0.14,10.2,-5.78,101%,95.5%,-0.22%,-0.57
CC(NS(=O)(=O)c1ccc(Br)cc1)C(c1cccs1)N1CCN(C)CC1 (stereo unspecified),-5.18,3.13,-2.85,78.2%,84.2%,0.53%,0.88
CN(CCc1ccccn1)C(=O)Nc1ccc(F)cc1,-7.65,-14.7,-1.63,108%,98%,0.71%,5.39
O=C(O)CCCNS(=O)(=O)c1ccc(F)cc1,-5.7,-0.905,-1.33,105%,101%,1.14%,0.11
COc1cccc(-c2nc(C(N)=O)c3[nH]c(=O)n(-c4ccccc4)c3n2)c1OC,-8.87,-8.02,-4.58,99.4%,95.9%,3.04%,-0.2
CC(C)N(Cc1nc(-c2ccc(Cl)cc2)no1)C(=O)CCC1CCCC1,-13.1,-14.6,-0.03,70.3%,74.4%,0.865%,8.34
O=C1CSC(=O)N1CC(O)COc1ccc(Cl)cc1 (stereo unspecified),0.955,-20.5,3.19,102%,91.9%,0.995%,1.1
COCCN1C=C(C(=O)OC)C(c2ccc(OC)c(OC)c2)C(C(=O)OC)=C1,-4.43,-9.06,-0.95,98%,100%,1.43%,-0.97
Cc1ccc(C)c2[nH]c(=O)c(CCNC(=O)CC(C)C)cc12,-2.83,-10.7,-1.74,103%,108%,1.75%,8.88
COc1ccc(C2N3CC4(C)CN2CC(C)(C3)C4=O)cc1OC (stereo unspecified),-1.15,2.95,-0.5,102%,103%,1.67%,0.11
Cc1cc(C)n(-c2nc3ccccc3c3nc(C)nn23)n1,-10.5,-2.51,-0.57,104%,101%,0.195%,4.75
CC(CCc1ccccc1)C(=O)NO (stereo unspecified),-6.16,-10.5,-3.84,95.6%,91.6%,0.87%,1.5
CCCCCn1c(CCCNC(=O)CC)nc2ccccc21,-8.6,-0.63,-2.94,89%,97.6%,0.405%,2.13
CC(C)NC(=O)c1ccc(CS(=O)(=O)c2ccc(Br)cc2)o1,4.63,3.97,-1.73,87.1%,95.1%,1.95%,4.82
COc1ccc2oc(-c3ccccc3)c(C(=O)N3CCOCC3)c2c1,2.58,-8.54,-3.95,94.3%,90%,1.52%,5.28
